Assay results as given in ChEMBL document CHEMBL4020727, “Synthesis and biological evaluation of largazole zinc-binding group analogs” (Bioorg Med Chem, 2017).

What was measured:
MDA-MB-231 = assay: Cytotoxicity against human MDA-MB-231 cells assessed as reduction in cell viability after 48 hrs by MTT assay; assay type: functional, cell-based; conditions: MDA-MB-231, 48 h
Procedure, shortened: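 Cells grown in DMEM with 10% FBS, 37 °C, 5% CO2; 1 × 10^4 cells per well plated and left 24 h, then exposed to a range of compound concentrations or vehicle (1% EtOH) for 48 h. Viability read by MTT.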

Histone deacetylase 1 = Histone deacetylase 1 (Homo sapiens, UniProt Q13547); assay: Inhibition of recombinant full length C-terminal His/FLAG-tagged human HDAC1 expressed in baculovirus infected Sf9 insect cells using BPS HDAC substrate 3 after 30 mins by fluorescence assay
Procedure, shortened: (§1)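 Run by a contract lab. Compound incubated with HDAC enzyme, HDAC substrate, BSA and HDAC buffer, in duplicate, at 37 °C for 30 min. Quenched with HDAC developer, then 15 min at room temperature. Percent activity = (F−Fb)/(Ft−Fb), using blank and solvent-control wells. IC50 from curve fitting.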

Histone deacetylase 2 = Histone deacetylase 2 (Homo sapiens, UniProt Q92769); assay: Inhibition of full length C-terminal FLAG-tagged human HDAC2 expressed in baculovirus infected Sf9 insect cells using BPS HDAC substrate 3 after 30 mins by fluorescence assay; procedure, shortened: as §1
Histone deacetylase 8 = target: T1, Histone deacetylase 8 (Homo sapiens, UniProt Q9BY41); assay: Inhibition of full length C-terminal His-tagged human HDAC8 expressed in baculovirus infected Sf9 insect cells using BPS HDAC class 2a substrate after 30 mins by fluorescence assay; procedure, shortened: as §1
T1 sequence (Q9BY41 whole entry): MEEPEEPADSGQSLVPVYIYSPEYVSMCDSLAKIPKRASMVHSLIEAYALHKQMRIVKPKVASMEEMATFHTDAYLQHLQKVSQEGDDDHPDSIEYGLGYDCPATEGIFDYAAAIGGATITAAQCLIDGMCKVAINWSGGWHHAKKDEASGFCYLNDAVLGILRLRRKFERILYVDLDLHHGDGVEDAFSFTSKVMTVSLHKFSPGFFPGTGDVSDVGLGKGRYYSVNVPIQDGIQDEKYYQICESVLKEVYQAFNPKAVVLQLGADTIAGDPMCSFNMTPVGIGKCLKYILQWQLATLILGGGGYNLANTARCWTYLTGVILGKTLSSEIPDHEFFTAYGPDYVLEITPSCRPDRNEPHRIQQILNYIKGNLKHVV

[1] = target: Histone deacetylase 5 (Homo sapiens) (UniProt Q9UQL6); assay: Inhibition of full length N-terminal GST-tagged human HDAC5 expressed in baculovirus infected Sf9 insect cells using BPS HDAC class 2a substrate at 10 uM after 30 mins by fluorescence assay relative to control
Procedure, shortened: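 Run by a contract lab. Compound incubated with HDAC enzyme, substrate, bovine serum albumin and HDAC buffer in duplicate for 30 min at 37 °C. Quenched with HDAC developer, 15 min at room temperature, fluorescence read at ex 360/em 460 nm. Activity taken as (F−Fb)/(Ft−Fb) against blank and solvent control wells; IC50 from curve fitting.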

[2] = target: T2, Protein deacetylase HDAC6 (Homo sapiens, UniProt Q9UBN7); assay: Inhibition of full length N-terminal GST-tagged human HDAC6 expressed in baculovirus infected Sf9 insect cells using HDAC substrate 3 after 30 mins by fluorescence assay; procedure, shortened: as §1
T2 sequence (Q9UBN7 whole entry): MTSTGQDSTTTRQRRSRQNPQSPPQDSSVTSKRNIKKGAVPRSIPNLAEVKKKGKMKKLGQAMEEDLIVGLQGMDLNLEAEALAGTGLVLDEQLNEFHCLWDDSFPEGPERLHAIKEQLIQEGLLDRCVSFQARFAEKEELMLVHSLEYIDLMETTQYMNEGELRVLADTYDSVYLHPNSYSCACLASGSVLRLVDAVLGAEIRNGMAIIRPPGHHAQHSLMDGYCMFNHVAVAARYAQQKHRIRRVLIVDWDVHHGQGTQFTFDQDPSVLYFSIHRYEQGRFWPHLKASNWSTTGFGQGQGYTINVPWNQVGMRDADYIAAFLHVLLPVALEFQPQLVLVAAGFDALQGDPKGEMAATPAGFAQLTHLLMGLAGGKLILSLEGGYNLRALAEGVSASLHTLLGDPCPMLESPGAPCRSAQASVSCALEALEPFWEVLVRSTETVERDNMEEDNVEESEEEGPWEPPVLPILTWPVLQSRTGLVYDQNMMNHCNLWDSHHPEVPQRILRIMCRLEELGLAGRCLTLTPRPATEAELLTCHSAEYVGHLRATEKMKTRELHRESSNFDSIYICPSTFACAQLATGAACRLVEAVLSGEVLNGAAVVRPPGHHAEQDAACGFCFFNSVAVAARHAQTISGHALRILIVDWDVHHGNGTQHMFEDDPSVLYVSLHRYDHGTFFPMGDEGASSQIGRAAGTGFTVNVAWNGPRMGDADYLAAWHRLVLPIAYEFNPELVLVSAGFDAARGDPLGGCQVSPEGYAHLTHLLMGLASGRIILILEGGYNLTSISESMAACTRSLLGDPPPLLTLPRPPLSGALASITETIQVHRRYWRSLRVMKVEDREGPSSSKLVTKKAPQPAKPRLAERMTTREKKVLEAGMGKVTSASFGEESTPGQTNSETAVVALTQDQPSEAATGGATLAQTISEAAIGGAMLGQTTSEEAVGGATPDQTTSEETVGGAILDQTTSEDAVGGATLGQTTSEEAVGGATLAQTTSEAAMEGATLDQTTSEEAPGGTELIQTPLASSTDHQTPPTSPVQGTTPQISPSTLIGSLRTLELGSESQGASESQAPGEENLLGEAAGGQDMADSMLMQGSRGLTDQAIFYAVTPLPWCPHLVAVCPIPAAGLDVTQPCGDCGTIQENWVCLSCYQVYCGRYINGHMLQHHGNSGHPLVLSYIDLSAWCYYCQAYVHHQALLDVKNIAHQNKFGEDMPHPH

Sequence of Histone deacetylase 5 (Homo sapiens) (Q9UQL6 whole entry): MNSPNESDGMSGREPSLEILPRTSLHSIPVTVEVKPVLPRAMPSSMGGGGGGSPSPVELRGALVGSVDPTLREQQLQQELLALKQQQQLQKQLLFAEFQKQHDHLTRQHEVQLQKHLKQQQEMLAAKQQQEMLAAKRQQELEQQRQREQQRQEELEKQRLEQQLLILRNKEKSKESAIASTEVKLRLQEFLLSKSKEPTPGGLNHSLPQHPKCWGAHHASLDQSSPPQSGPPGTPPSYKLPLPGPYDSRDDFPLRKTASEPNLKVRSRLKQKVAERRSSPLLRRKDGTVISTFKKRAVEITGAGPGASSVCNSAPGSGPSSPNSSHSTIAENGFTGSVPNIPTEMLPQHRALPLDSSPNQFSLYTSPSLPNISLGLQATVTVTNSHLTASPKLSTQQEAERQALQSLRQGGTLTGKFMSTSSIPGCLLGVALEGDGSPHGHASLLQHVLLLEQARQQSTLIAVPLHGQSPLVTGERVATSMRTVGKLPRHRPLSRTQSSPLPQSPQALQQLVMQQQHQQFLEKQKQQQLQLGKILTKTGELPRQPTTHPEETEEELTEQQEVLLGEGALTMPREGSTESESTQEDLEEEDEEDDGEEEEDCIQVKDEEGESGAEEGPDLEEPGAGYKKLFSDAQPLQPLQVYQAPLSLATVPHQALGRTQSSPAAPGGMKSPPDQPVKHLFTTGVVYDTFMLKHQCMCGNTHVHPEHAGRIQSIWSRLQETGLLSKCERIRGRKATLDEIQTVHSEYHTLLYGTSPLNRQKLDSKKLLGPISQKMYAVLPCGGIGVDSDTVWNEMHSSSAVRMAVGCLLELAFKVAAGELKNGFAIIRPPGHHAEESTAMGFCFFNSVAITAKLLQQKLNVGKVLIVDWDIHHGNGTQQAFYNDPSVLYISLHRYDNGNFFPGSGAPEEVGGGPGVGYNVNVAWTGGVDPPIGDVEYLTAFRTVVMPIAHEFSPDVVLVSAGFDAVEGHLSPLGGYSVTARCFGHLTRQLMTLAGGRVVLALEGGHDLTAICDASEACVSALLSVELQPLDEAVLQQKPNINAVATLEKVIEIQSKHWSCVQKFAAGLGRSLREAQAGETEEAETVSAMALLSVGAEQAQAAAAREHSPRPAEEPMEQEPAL
Sequence of Histone deacetylase 2 (Q92769 whole entry): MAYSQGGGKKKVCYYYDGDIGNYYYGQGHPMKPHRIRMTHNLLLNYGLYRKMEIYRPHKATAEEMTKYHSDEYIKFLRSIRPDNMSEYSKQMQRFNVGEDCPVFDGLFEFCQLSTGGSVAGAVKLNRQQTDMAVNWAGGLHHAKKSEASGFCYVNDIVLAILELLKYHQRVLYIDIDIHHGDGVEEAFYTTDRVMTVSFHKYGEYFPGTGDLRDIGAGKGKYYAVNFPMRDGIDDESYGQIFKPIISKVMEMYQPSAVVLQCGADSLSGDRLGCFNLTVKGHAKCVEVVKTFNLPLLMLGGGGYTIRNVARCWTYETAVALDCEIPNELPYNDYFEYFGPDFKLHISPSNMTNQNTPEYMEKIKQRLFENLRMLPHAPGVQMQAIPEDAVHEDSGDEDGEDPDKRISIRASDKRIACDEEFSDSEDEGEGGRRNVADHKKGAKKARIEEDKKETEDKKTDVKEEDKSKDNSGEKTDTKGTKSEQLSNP
Sequence of Histone deacetylase 1 (Q13547 whole entry): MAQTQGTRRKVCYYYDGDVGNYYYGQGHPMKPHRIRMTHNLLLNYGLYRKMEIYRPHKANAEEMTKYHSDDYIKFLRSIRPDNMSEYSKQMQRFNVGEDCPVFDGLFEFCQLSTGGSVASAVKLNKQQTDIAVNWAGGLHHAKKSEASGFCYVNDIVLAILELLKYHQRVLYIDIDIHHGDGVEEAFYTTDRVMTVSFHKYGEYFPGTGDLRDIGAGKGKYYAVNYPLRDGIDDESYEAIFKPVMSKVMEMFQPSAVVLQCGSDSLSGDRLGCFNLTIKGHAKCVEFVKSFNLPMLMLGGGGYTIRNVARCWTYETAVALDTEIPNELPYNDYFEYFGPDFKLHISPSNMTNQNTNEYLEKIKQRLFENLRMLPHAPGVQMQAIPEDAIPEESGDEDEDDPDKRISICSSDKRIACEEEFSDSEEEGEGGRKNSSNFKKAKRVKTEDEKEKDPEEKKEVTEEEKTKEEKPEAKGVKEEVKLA

Compound | IC50 (MDA-MB-231) [nM] | IC50 (Histone deacetylase 1) [nM] | IC50 (Histone deacetylase 2) [nM] | IC50 (Histone deacetylase 8) [nM] | inhibition [1] [%] | IC50 [2] [nM]
CC(C)[C@@H]1NC(=O)[C@]2(C)CSC(=N2)c2csc(n2)CNC(=O)C[C@@H](/C=C/CCC(=O)NO)OC1=O | 497 | 26 | 69 | 3500 | 21 | 600
CC(C)[C@@H]1NC(=O)[C@]2(C)CSC(=N2)c2csc(n2)CNC(=O)C[C@@H](/C=C/CCSCCS)OC1=O | 480 | 40 | 90 | 9600 | 22 | 2800
